Laboratory results published in ChEMBL document CHEMBL4393661, “PRODRUGS FOR NITROREDUCTASE BASED CANCER THERAPY- 2: Novel amide/Ntr combinations targeting PC3 cancer cells” (Eur J Med Chem, 2019).

Legend:
[1] = Cytotoxicity against human Hep3B cells assessed as cell viability at 9 to 150 uM measured after 48 hrs by MTT assay relative to control; format: cell-based, Hep 3B2; details: read-out: Activity
How it was run: (§1)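 Hep3B and HUVEC cells were grown in high-glucose medium with 10% heat-inactivated FBS and 2 mM glutamine at 37 °C in 5% CO2. Cells were seeded at 5x10^4 per well and left 24 h to attach. They were then exposed for 48 h to 150, 75, 39, 19 and 9 µM, with 1% DMSO as vehicle control. Viability was read by MTT at 550 nm as (OD sample/OD control)×100.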

PC-3 [2] = test: Cytotoxicity against human PC3 cells assessed as reduction in cell viability measured after 48 hrs in presence of Staphylococcus saprophyticus nitroreductase and NADH by SRB assay; format: cell-based; details: PC-3, 48 h
How it was run: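 Prodrug at 180, 18 or 1.8 nM was premixed with Ssap-NtrB (31 µg/mL final) and NADH (600 µM final; 900 µM for CB1954) in 25 mM Tris-HCl pH 7.5, then added for 48 h under aerobic conditions. Cells were fixed with 12.5% TCA, stained with SRB and read at 492 nm, in triplicate.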

Putative nitroreductase [3] = molecular target: T1, Putative nitroreductase (Staphylococcus saprophyticus subsp. saprophyticus (strain ATCC 15305 / DSM20229 / NCIMB 8711 / NCTC 7292 / S-41), UniProt Q4A0P1); test: Substrate activity at Staphylococcus saprophyticus nitroreductase expressed in Escherichia coli assessed as retention time […] at 100 uM by HPLC analysis (0 to 5 mins at 20 % ACN, 15 to 22 min at 80% ACN, 27-32 AT 20% ACN); format: ADME
T1 sequence (Q4A0P1 whole entry): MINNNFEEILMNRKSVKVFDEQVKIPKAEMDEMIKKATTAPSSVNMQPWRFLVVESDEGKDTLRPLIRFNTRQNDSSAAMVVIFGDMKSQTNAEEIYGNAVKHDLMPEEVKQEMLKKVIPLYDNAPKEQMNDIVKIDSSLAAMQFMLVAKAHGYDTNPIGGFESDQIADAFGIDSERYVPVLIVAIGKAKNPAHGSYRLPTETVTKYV

[4] = molecular target: T2, Staphylococcus saprophyticus nitroreductase (Staphylococcus saprophyticus subsp. saprophyticus (strain ATCC 15305 / DSM20229 / NCIMB 8711 / NCTC 7292 / S-41), UniProt Q4A0P1); test: Substrate activity at Staphylococcus saprophyticus nitroreductase expressed in Escherichia coli assessed as half life […] at 100 uM by HPLC analysis (0 to 5 mins at 20 % ACN, 15 to 22 min at 80% ACN, 27-32 AT 20% ACN); format: ADME
T2 sequence (Q4A0P1 whole entry): T1 sequence (Q4A0P1 whole entry)

PC-3 [5] = test: Cytotoxicity in human PC3 cells assessed as reduction in cell viability at 180 nM measured after 48 hrs by SRB assay; format: cell-based; details: pc-3, 48 h, 0.18 µM
How it was run: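 They were exposed for 48 h to prodrug alone at 180 nM final, without enzyme or NADH, with 25 mM Tris-HCl as vehicle control. Cells were fixed with 12.5% TCA for 1 h at 4 °C, stained with 0.4% SRB and read at 492 nm as % cell survival, in triplicate.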

[6] = Cytotoxicity against human PC3 cells assessed as cell viability at 9 to 150 uM measured after 48 hrs by MTT assay relative to control; format: cell-based, PC-3; details: read-out: Activity
How it was run: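 They were treated for 48 h at 9, 18, 39, 78 and 150 µM, with 1% DMSO as vehicle control. Viability was read by MTT at 550 nm.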

[7] = Cytotoxicity against human HUVEC cells assessed as cell viability at 9 to 150 uM measured after 48 hrs by MTT assay relative to control; format: cell-based; details: read-out: Activity; how it was run: as §1
[8] = Solubility of the compound in 15% DMSO; format: physicochemical
Putative nitroreductase [9] = molecular target: T1, Putative nitroreductase; test: Substrate activity at Staphylococcus saprophyticus nitroreductase expressed in Escherichia coli assessed as retention time in the presence of NADPH at 100 uM by HPLC analysis (0 to 5 mins at 20% ACN, 25 to 35 min at 80% ACN, 40 to 45 min at 20% ACN); format: ADME
[10] = molecular target: T2, Staphylococcus saprophyticus nitroreductase; test: Substrate activity at Staphylococcus saprophyticus nitroreductase expressed in Escherichia coli assessed as half life […] at 100 uM by HPLC analysis (0 to 5 mins at 20% ACN, 25 to 35 min at 80% ACN, 40 to 45 min at 20% ACN); format: ADME
Putative nitroreductase [11] = molecular target: T1, Putative nitroreductase; test: Substrate activity at Staphylococcus saprophyticus nitroreductase expressed in Escherichia coli assessed as retention time in the presence of NADPH at 111 uM by HPLC analysis (0 to 5 mins at 20% ACN, 25 to 35 min at 80% ACN, 40 to 45 min at 20% ACN); format: ADME
Hep 3B2 = test: Cytotoxicity against human Hep3B cells assessed as reduction in cell viability measured after 48 hrs by MTT assay; format: cell-based; how it was run: as §1
[12] = molecular target: T2, Staphylococcus saprophyticus nitroreductase; test: Substrate activity at Staphylococcus saprophyticus nitroreductase expressed in Escherichia coli assessed as half life in the presence of NADPH at 111 uM by HPLC analysis (0 to 5 mins at 20% ACN, 25 to 35 min at 80% ACN, 40 to 45 min at 20% ACN); format: ADME
Putative nitroreductase [13] = molecular target: T1, Putative nitroreductase; test: Substrate activity at Staphylococcus saprophyticus nitroreductase expressed in Escherichia coli assessed as retention time […] at 111 uM by HPLC analysis (0 to 5 mins at 20 % ACN, 15 to 22 min at 80% ACN, 27-32 AT 20% ACN); format: ADME

| SMILES | viability at 48 h, up to 150 µM [1] [%] | IC50 (PC-3 [2]) [nM] | Retention_time (Putative nitroreductase [3]) [min] | half-life [4] [h] | Activity (PC-3 [5]) | viability at 48 h, up to 150 µM [6] [%] | viability at 48 h, up to 150 µM [7] [%] | solubility [8] | Retention_time (Putative nitroreductase [9]) [min] | half-life at 100 µM [10] [h] | Retention_time (Putative nitroreductase [11]) [min] | IC50 (Hep 3B2) [nM] | half-life [12] [h] | Retention_time (Putative nitroreductase [13]) [min] | Retention time (Putative nitroreductase [3]) [min] | Retention time (Putative nitroreductase [9]) [min] |
| --- | --- | --- | --- | --- | --- | --- | --- | --- | --- | --- | --- | --- | --- | --- | --- | --- |
| CCN(C(C)=O)c1cc([N+](=O)[O-])ccc1Br | > 80 | 12600 | 15.18 | < 0.1 | Non-Toxic | > 80 | > 80 |  |  |  |  |  |  |  |  |  |
| O=C(NCCNC(=O)c1ccc([N+](=O)[O-])cc1)c1ccc([N+](=O)[O-])cc1 | 51 to 80 | 31.1 | 18.65 | < 1.2 | Non-Toxic | > 80 | > 80 | Soluble | 17.86 | < 2.54 |  |  |  |  |  |  |
| CN(C)c1c([N+](=O)[O-])cc(C(=O)Nc2ccc(Cl)cc2)cc1[N+](=O)[O-] | < 50 |  |  |  |  | < 50 | 51 to 80 |  |  |  | 25.86 | 120000 | < 3.15 | 19.22 |  |  |
| CCCCN(CCCC)c1c([N+](=O)[O-])cc(C(=O)Nc2ccc([N+](=O)[O-])cc2)cc1[N+](=O)[O-] | < 50 |  |  |  |  | < 50 | < 50 |  |  |  | 31.96 | 30900 | < 1.56 | 26.5 |  |  |
| CCCCN(CCCC)c1c([N+](=O)[O-])cc(C(=O)Nc2ccc(Cl)cc2)cc1[N+](=O)[O-] | < 50 |  |  |  |  | < 50 | < 50 |  |  |  | 34.2 | 11600 | < 2.4 | 20.12 |  |  |
| O=C(c1ccc([N+](=O)[O-])cc1)N1CCN(C(=O)c2ccc([N+](=O)[O-])cc2)CC1 | > 80 | 18 | 17.28 |  | Non-Toxic | 51 to 80 | > 80 | Soluble | 17.6 | < 1.42 |  |  |  |  |  |  |
| O=C(NC1CCCCC1NC(=O)c1ccc([N+](=O)[O-])cc1)c1ccc([N+](=O)[O-])cc1 (centres undefined) | > 80 | 15.5 | 20.91 | < 0.52 | Non-Toxic | > 80 | > 80 | Soluble | 20.85 | < 1.8 |  |  |  |  |  |  |
| O=C(Nc1ccccc1NC(=O)c1ccc([N+](=O)[O-])cc1)c1ccc([N+](=O)[O-])cc1 | > 80 | 14.3 | 21.38 |  | Non-Toxic | > 80 | > 80 | Soluble | 22.08 | < 3.2 |  |  |  |  |  |  |
| CC(=O)Nc1cc([N+](=O)[O-])ccc1Br | > 80 | 10200 | 13.88 | < 0.2 | Non-Toxic | > 80 | > 80 |  |  |  |  |  |  |  |  |  |
| O=C(Nc1ccc(NC(=O)c2ccc([N+](=O)[O-])cc2)cc1)c1ccc([N+](=O)[O-])cc1 | 51 to 80 |  | 16.61 |  |  | > 80 | > 80 | Soluble |  |  |  |  |  |  |  |  |
| O=C(NCCCCNC(=O)c1ccc([N+](=O)[O-])cc1)c1ccc([N+](=O)[O-])cc1 | > 80 | 36.8 | 19.02 |  | Non-Toxic | > 80 | > 80 | Soluble |  |  |  |  |  |  |  |  |
| O=C(NC1CCCC(NC(=O)c2ccc([N+](=O)[O-])cc2)C1)c1ccc([N+](=O)[O-])cc1 (centres undefined) | > 80 | 30.5 |  | < 2 | Non-Toxic | 51 to 80 | > 80 | Soluble |  | < 0.26 |  |  |  |  | 19.4 to 20.6 | 19.4 to 20.1 |
| NC(=O)c1cc(N2CC2)c([N+](=O)[O-])cc1[N+](=O)[O-] [TRETAZICAR] |  |  |  |  | Non-Toxic |  |  |  |  |  |  |  |  |  |  |  |
| O=C(Nc1cccc(NC(=O)c2ccc([N+](=O)[O-])cc2)c1)c1ccc([N+](=O)[O-])cc1 | > 80 | 33.4 | 21.88 |  | Non-Toxic | > 80 | > 80 | Soluble | 21.98 |  |  |  |  |  |  |  |
